{"source": "ChEMBL document CHEMBL2157880", "about": "“Synthesis, antimycobacterial and antibacterial activity of ciprofloxacin derivatives containing a N-substituted benzyl moiety” (2012)"}
{"system": "Enterococcus faecalis", "experiment": "Antibacterial activity against Enterococcus faecalis 10-7 after 18 to 24 hrs by NCCLS method", "assay_type": "functional", "summary_of_the_method": "(§1)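 Standard NCCLS (M100-S11) MIC testing against Gram-positive and Gram-negative strains. Plates were incubated at 35 °C for 18–24 h. The MIC was read as the lowest concentration giving complete inhibition of visible bacterial growth.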", "units": {"MIC": "mg/L"}}
{"smiles": "O=C(O)c1cn(C2CC2)c2cc(N3CCNCC3)c(F)cc2c1=O", "note": "[CIPROFLOXACIN]", "MIC": 16}
{"system": "Klebsiella pneumoniae", "experiment": "Antibacterial activity against extended spectrum beta-lactamases producing Klebsiella pneumoniae 10-1 after 18 to 24 hrs by NCCLS method", "assay_type": "functional", "summary_of_the_method": "as §1", "units": {"MIC": "mg/L"}}
{"smiles": "O=C(O)c1cn(C2CC2)c2cc(N3CCNCC3)c(F)cc2c1=O", "note": "[CIPROFLOXACIN]", "MIC": 32}
{"system": "Pseudomonas aeruginosa", "experiment": "Antibacterial activity against Pseudomonas aeruginosa 10-18 after 18 to 24 hrs by NCCLS method", "assay_type": "functional", "summary_of_the_method": "as §1", "units": {"MIC": "mg/L"}}
{"smiles": "O=C(O)c1cn(C2CC2)c2cc(N3CCNCC3)c(F)cc2c1=O", "note": "[CIPROFLOXACIN]", "MIC": 1}
{"system": "Staphylococcus aureus", "experiment": "Antibacterial activity against methicillin-sensitive Staphylococcus aureus 10-11 after 18 to 24 hrs by NCCLS method", "assay_type": "functional", "summary_of_the_method": "as §1", "units": {"MIC": "mg/L"}}
{"smiles": "O=C(O)c1cn(C2CC2)c2cc(N3CCNCC3)c(F)cc2c1=O", "note": "[CIPROFLOXACIN]", "MIC": 0.5}
{"system": "Mycobacterium tuberculosis", "experiment": "Antimycobacterial activity against Mycobacterium tuberculosis H37Rv ATCC 27294 by microplate alamar blue assay", "assay_type": "functional", "summary_of_the_method": "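Microplate Alamar Blue fluorescence assay on strain H37Rv ATCC 27294. MIC was the lowest concentration cutting fluorescence by ≥90% against the mean of replicate bacterium-only controls.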", "units": {"MIC": "mg/L"}}
{"smiles": "O=C(O)c1cn(C2CC2)c2cc(N3CCNCC3)c(F)cc2c1=O", "note": "[CIPROFLOXACIN]", "MIC": 0.5}
{"system": "Staphylococcus epidermidis", "experiment": "Antibacterial activity against methicillin-sensitive Staphylococcus epidermidis 10-11 after 18 to 24 hrs by NCCLS method", "assay_type": "functional", "summary_of_the_method": "as §1", "units": {"MIC": "mg/L"}}
{"smiles": "O=C(O)c1cn(C2CC2)c2cc(N3CCNCC3)c(F)cc2c1=O", "note": "[CIPROFLOXACIN]", "MIC": 0.5}
{"system": "Enterococcus faecalis", "experiment": "Antibacterial activity against Enterococcus faecalis 10-6 after 18 to 24 hrs by NCCLS method", "assay_type": "functional", "summary_of_the_method": "as §1", "units": {"MIC": "mg/L"}}
{"smiles": "O=C(O)c1cn(C2CC2)c2cc(N3CCNCC3)c(F)cc2c1=O", "note": "[CIPROFLOXACIN]", "MIC": 64}
{"system": "Staphylococcus aureus", "experiment": "Antibacterial activity against methicillin-sensitive Staphylococcus aureus 10-14 after 18 to 24 hrs by NCCLS method", "assay_type": "functional", "summary_of_the_method": "as §1", "units": {"MIC": "mg/L"}}
{"smiles": "O=C(O)c1cn(C2CC2)c2cc(N3CCNCC3)c(F)cc2c1=O", "note": "[CIPROFLOXACIN]", "MIC": 0.5}
{"system": "Staphylococcus epidermidis", "experiment": "Antibacterial activity against methicillin-resistant Staphylococcus epidermidis 10-10 after 18 to 24 hrs by NCCLS method", "assay_type": "functional", "summary_of_the_method": "(§2)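 Incubated at 35 °C for 18–24 h under NCCLS (M100-S11) standards. MIC was read as the lowest concentration giving complete inhibition of visible bacterial growth.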", "units": {"MIC": "mg/L"}}
{"smiles": "O=C(O)c1cn(C2CC2)c2cc(N3CCNCC3)c(F)cc2c1=O", "note": "[CIPROFLOXACIN]", "MIC": 8}
{"system": "Staphylococcus epidermidis", "experiment": "Antibacterial activity against methicillin-resistant Staphylococcus epidermidis 10-13 after 18 to 24 hrs by NCCLS method", "assay_type": "functional", "summary_of_the_method": "as §2", "units": {"MIC": "mg/L"}}
{"smiles": "O=C(O)c1cn(C2CC2)c2cc(N3CCNCC3)c(F)cc2c1=O", "note": "[CIPROFLOXACIN]", "MIC": 16}
{"system": "Klebsiella pneumoniae", "experiment": "Antibacterial activity against extended spectrum beta-lactamases producing Klebsiella pneumoniae 10-2 after 18 to 24 hrs by NCCLS method", "assay_type": "functional", "summary_of_the_method": "as §1", "units": {"MIC": "mg/L"}}
{"smiles": "O=C(O)c1cn(C2CC2)c2cc(N3CCNCC3)c(F)cc2c1=O", "note": "[CIPROFLOXACIN]", "MIC": 32}
{"system": "Staphylococcus aureus", "experiment": "Antibacterial activity against methicillin-resistant Staphylococcus aureus 10-11 after 18 to 24 hrs by NCCLS method", "assay_type": "functional", "summary_of_the_method": "as §2", "units": {"MIC": "mg/L"}}
{"smiles": "O=C(O)c1cn(C2CC2)c2cc(N3CCNCC3)c(F)cc2c1=O", "note": "[CIPROFLOXACIN]", "MIC": 32}
{"system": "Klebsiella pneumoniae", "experiment": "Antibacterial activity against Klebsiella pneumoniae 10-3 after 18 to 24 hrs by NCCLS method", "assay_type": "functional", "summary_of_the_method": "as §1", "units": {"MIC": "mg/L"}}
{"smiles": "O=C(O)c1cn(C2CC2)c2cc(N3CCNCC3)c(F)cc2c1=O", "note": "[CIPROFLOXACIN]", "MIC": 0.25}
{"system": "Staphylococcus epidermidis", "experiment": "Antibacterial activity against methicillin-sensitive Staphylococcus epidermidis 10-15 after 18 to 24 hrs by NCCLS method", "assay_type": "functional", "summary_of_the_method": "as §2", "units": {"MIC": "mg/L"}}
{"smiles": "O=C(O)c1cn(C2CC2)c2cc(N3CCNCC3)c(F)cc2c1=O", "note": "[CIPROFLOXACIN]", "MIC": 8}
{"system": "Klebsiella pneumoniae", "experiment": "Antibacterial activity against Klebsiella pneumoniae 10-4 after 18 to 24 hrs by NCCLS method", "assay_type": "functional", "summary_of_the_method": "as §1", "units": {"MIC": "mg/L"}}
{"smiles": "O=C(O)c1cn(C2CC2)c2cc(N3CCNCC3)c(F)cc2c1=O", "note": "[CIPROFLOXACIN]", "MIC": 32}
{"system": "Staphylococcus aureus", "experiment": "Antibacterial activity against methicillin-resistant Staphylococcus aureus 10-13 after 18 to 24 hrs by NCCLS method", "assay_type": "functional", "summary_of_the_method": "as §2", "units": {"MIC": "mg/L"}}
{"smiles": "O=C(O)c1cn(C2CC2)c2cc(N3CCNCC3)c(F)cc2c1=O", "note": "[CIPROFLOXACIN]", "MIC": 128}
{"system": "Staphylococcus aureus", "experiment": "Antibacterial activity against methicillin-sensitive Staphylococcus aureus 10-13 after 18 to 24 hrs by NCCLS method", "assay_type": "functional", "summary_of_the_method": "as §1", "units": {"MIC": "mg/L"}}
{"smiles": "O=C(O)c1cn(C2CC2)c2cc(N3CCNCC3)c(F)cc2c1=O", "note": "[CIPROFLOXACIN]", "MIC": 0.5}
{"system": "Klebsiella pneumoniae", "experiment": "Antibacterial activity against extended spectrum beta-lactamases producing Klebsiella pneumoniae 10-3 after 18 to 24 hrs by NCCLS method", "assay_type": "functional", "summary_of_the_method": "as §1", "units": {"MIC": "mg/L"}}
{"smiles": "O=C(O)c1cn(C2CC2)c2cc(N3CCNCC3)c(F)cc2c1=O", "note": "[CIPROFLOXACIN]", "MIC": 32}
{"system": "Enterococcus faecalis", "experiment": "Antibacterial activity against Enterococcus faecalis 10-5 after 18 to 24 hrs by NCCLS method", "assay_type": "functional", "summary_of_the_method": "as §1", "units": {"MIC": "mg/L"}}
{"smiles": "O=C(O)c1cn(C2CC2)c2cc(N3CCNCC3)c(F)cc2c1=O", "note": "[CIPROFLOXACIN]", "MIC": 8}
{"system": "Klebsiella pneumoniae", "experiment": "Antibacterial activity against Klebsiella pneumoniae 10-2 after 18 to 24 hrs by NCCLS method", "assay_type": "functional", "summary_of_the_method": "as §1", "units": {"MIC": "mg/L"}}
{"smiles": "O=C(O)c1cn(C2CC2)c2cc(N3CCNCC3)c(F)cc2c1=O", "note": "[CIPROFLOXACIN]", "MIC": 32}
{"system": "Staphylococcus aureus", "experiment": "Antibacterial activity against Staphylococcus aureus ATCC 2592 after 18 to 24 hrs by NCCLS method", "assay_type": "functional", "summary_of_the_method": "as §1", "units": {"MIC": "mg/L"}}
{"smiles": "O=C(O)c1cn(C2CC2)c2cc(N3CCNCC3)c(F)cc2c1=O", "note": "[CIPROFLOXACIN]", "MIC": 0.25}
{"system": "Enterococcus faecium", "experiment": "Antibacterial activity against Enterococcus faecium 10-9 after 18 to 24 hrs by NCCLS method", "assay_type": "functional", "summary_of_the_method": "as §1", "units": {"MIC": "mg/L"}}
{"smiles": "O=C(O)c1cn(C2CC2)c2cc(N3CCNCC3)c(F)cc2c1=O", "note": "[CIPROFLOXACIN]", "MIC": 16}
{"system": "Streptococcus pneumoniae", "experiment": "Antibacterial activity against Streptococcus pneumoniae 10-6 after 18 to 24 hrs by NCCLS method", "assay_type": "functional", "summary_of_the_method": "as §1", "units": {"MIC": "mg/L"}}
{"smiles": "O=C(O)c1cn(C2CC2)c2cc(N3CCNCC3)c(F)cc2c1=O", "note": "[CIPROFLOXACIN]", "MIC": 32}
{"system": "Streptococcus pneumoniae", "experiment": "Antibacterial activity against Streptococcus pneumoniae 10-1 after 18 to 24 hrs by NCCLS method", "assay_type": "functional", "summary_of_the_method": "as §1", "units": {"MIC": "mg/L"}}
{"smiles": "O=C(O)c1cn(C2CC2)c2cc(N3CCNCC3)c(F)cc2c1=O", "note": "[CIPROFLOXACIN]", "MIC": 2}
{"system": "Enterococcus faecium", "experiment": "Antibacterial activity against Enterococcus faecium 10-6 after 18 to 24 hrs by NCCLS method", "assay_type": "functional", "summary_of_the_method": "as §1", "units": {"MIC": "mg/L"}}
{"smiles": "O=C(O)c1cn(C2CC2)c2cc(N3CCNCC3)c(F)cc2c1=O", "note": "[CIPROFLOXACIN]", "MIC": 1}
